Test results published in ChEMBL document CHEMBL1121404, “Synthesis and study of conformationally defined enantiomers of local anesthetics and conformationally defined enantiomers of fluorescent dyes designed to label electrically excitable membranes” (1980).

Experiments:
[1] = system: Majidae; test: The compound was tested for its ability to block the excitability of spider crab walking leg nerve bundles, the peak action potential amplitude, upon washing in physiological saline for 20 minutes.; format: functional, organism-based
How it was run: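 Spider crab (Libinia emarginata) nerve bundles exposed to 1 mM compound in bath for 20 min, then washed 20 min in physiological saline (pH 8.0); stimulation with 0.4-ms threshold pulses at 18-20 °C; value is percent recovery of peak compound action potential amplitude relative to control; mean ± SE of 4-6 experiments.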

[2] = system: Majidae; test: The compound was tested for its ability to block the excitability of spider crab walking leg nerve bundles, peak action potential amplitude, recorded by a pair of external Ag-AgCl electrodes.; format: functional
How it was run: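 Libinia emarginata claw/walking-leg nerve bundles; compound applied in external bath at 1 mM for 20 min in physiological saline (416 mM NaCl, 10 mM KCl, 11 mM CaCl2, 55 mM MgCl2, 2.5 mM NaHCO3, pH 8.0); 0.4-ms threshold pulses; 18-20 °C; % decrease in peak compound action potential amplitude via external Ag-AgCl electrodes; mean ± SE of 4-6 experiments.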

[3] = system: Majidae; test: The compound was tested for optical responses recorded from spider crab walking leg nerve bundles upon staining.; format: functional
How it was run: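 Nerve bundles stained 30 min in Tris-buffered artificial sea water (pH 8) with 25-50 nM dye, poorly soluble dyes first dissolved in 0.1 mL 95% EtOH per 100 mL; excitation with 365 ± 10 nm light from xenon-mercury lamp; time-averaged fluorescence recorded with extracellular compound action potential; ΔI/I (excitation-linked change over resting intensity); mean ± SE of 2-8 experiments.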

C[C@H](Cc1ccc(N)cc1)N(C)C
Recovery [1]: 100% | Decrease [2]: 28%

CN(C)c1cccc2c(S(=O)(=O)N[C@H](CO)Cc3ccccc3)cccc12
Delta I/I [3]: 0.00018

C[C@H](Cc1ccccc1)NS(=O)(=O)c1cccc2c(N(C)C)cccc12
Delta I/I [3]: 8.5e-05

C[C@@H](Cc1ccc(N)cc1)N(C)C
Recovery [1]: 100% | Decrease [2]: 33%

C[C@@H](Cc1ccccc1)NS(=O)(=O)c1cccc2c(N(C)C)cccc12
Delta I/I [3]: 7e-05

C[C@H](Cc1ccccc1)NC(=O)c1cccc2c(N(C)C)cccc12
Delta I/I [3]: 0.00035

C[C@H](Cc1ccc([N+](=O)[O-])cc1)N(C)C
Recovery [1]: 46% | Decrease [2]: 93%

C[C@@H](Cc1ccccc1)NC(=O)c1cccc2c(N(C)C)cccc12
Delta I/I [3]: 0.00038

CN(C)c1cccc2c(C(=O)N[C@H](CO)Cc3ccccc3)cccc12
Delta I/I [3]: 0.00024

CN(C)c1cccc2c(C(=O)N[C@@H](CO)Cc3ccccc3)cccc12
Delta I/I [3]: 0.00025

C[C@@H](Cc1ccc([N+](=O)[O-])cc1)N(C)C
Recovery [1]: 35% | Decrease [2]: 84%

CN(C)c1cccc2c(S(=O)(=O)N[C@@H](CO)Cc3ccccc3)cccc12
Delta I/I [3]: 0.00015
